A selection: hits, their analogues and other compounds. The true share with any hit is near 4.1%.
MC4R barr agon = activates human MC4R beta-arrestin recruitment | 360,000 tested, 0.98% active | U2OS MC4R beta-arrestin complementation, luminescence; percent of melanotan II response, DMSO zero | activation, % at 8.9 µM | AID 540308;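 active means activation above a per-plate cutoff, the mean activation of sample wells on that plate plus 3 SD, cut at about 8% in these data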
MC4R antagonist = antagonists of human melanocortin 4 receptor (MC4R) | 360,000 tested, 0.48% active | inhibition, % at 6.5 µM | MC4R-expressing cells, MTII-stimulated cAMP, LANCE TR-FRET | P32245;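 active means inhibition above its plate's cutoff, the mean of tested wells on that plate plus 3 SD, cut at about 29% in these data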;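 further: 0% = Melanotan II alone and 100% = Melanotan II plus saturating MCL0020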
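Material – human MC4R-expressing U2OS cells · Repeats – no replicates · Detection – TR-FRET with Eu-cAMP and labeled anti-cAMP, 671 nm · Times – compound 30 min, challenge 1 h, detection 1 h · Compound – single nominal compound dose of 6.5 µM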
MPTP inh = blocks calcium-induced mitochondrial swelling; isolated mouse mitochondria, Ca2+ swelling absorbance, 30 min; inhibition, % at 10 µM; 360,000 tested, 1.4% active;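 active means inhibition of 50% or more, scaled per plate between neutral and stimulator controls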;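 further: 0% = DMSO wells given calcium and 100% = 1 mM EGTA wells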
ATG4B inh = ATG4B (human) cysteine protease inhibition. Q9Y4P1. AID 504462. ATG4B cleavage of LC3-PLA2, NBD-HPC fluorescence, 1 h. inhibition, % at 8.33 µM. 340,000 tested, 0.51% active; in the data active means inhibition above about 40%
Target sequence (Q9Y4P1 whole entry, looked up): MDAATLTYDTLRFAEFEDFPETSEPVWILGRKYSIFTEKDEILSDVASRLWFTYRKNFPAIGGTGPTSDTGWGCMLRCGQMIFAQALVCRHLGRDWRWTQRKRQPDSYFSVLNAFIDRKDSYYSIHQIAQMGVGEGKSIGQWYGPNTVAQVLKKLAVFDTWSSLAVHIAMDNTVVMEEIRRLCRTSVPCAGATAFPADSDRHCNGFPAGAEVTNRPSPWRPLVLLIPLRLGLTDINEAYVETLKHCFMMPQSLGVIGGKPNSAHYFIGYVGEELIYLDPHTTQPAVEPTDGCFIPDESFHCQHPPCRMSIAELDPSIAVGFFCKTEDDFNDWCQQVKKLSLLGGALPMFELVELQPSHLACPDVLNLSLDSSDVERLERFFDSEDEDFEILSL
SMARCA2 act = activators of SMARCA2 function; activation, % at 9.1 µM; AID 652017; MG213 cells, MMTV-luciferase reporter, dexamethasone, overnight; 370,000 tested, 1% active; in the data active means activation above about 7.8%;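 further: 0% = vehicle wells and 100% = reference activator wells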
* hit, by the source's call; . = not tested or not shown; ! = not confirmed by another sample.

SMILES	MC4R barr agon	MC4R antagonist	MPTP inh	ATG4B inh	SMARCA2 act
Cc1ccc(C=Nn2c(-c3n[nH]c4c3CCC4)n[nH]c2=S)o1	.	.	.	.	-6
COc1ccc(C(=O)N2N=C(c3cccs3)CC2c2ccccc2O)cc1 (stereo not given)	12*	5	2	-9	-3
CCCCCCCCN1C(=O)N2Cc3ccc(C)cc3C2CS1(=O)=O (stereo not given)	.	.	.	.	-6
O=C(Nc1ccc(Br)cn1)c1ccc(COc2c(F)c(F)cc(F)c2F)o1	8.4*	4	-1	0	2
CCCOc1ccc(/C=C/C(=O)Nc2ccc([N+](=O)[O-])cc2C)cc1OC	12*	7	13	-4	-3
COc1ccc(-c2n[nH]c(C)c2-c2ccc(Cl)cc2)c(O)c1	9.1*	-4	5	1	-1
COc1cccc(NC(=O)c2cc(-c3cccnc3)nc3c(Cl)cccc23)c1	12*	5	2	-4	-1
CCNc1nc(NCC)nc(SCCOC(=O)Nc2ccc(Cl)cc2Cl)n1	8.9*	26	7	10	-2
CCOc1ccc(-n2c(SCC(=O)Nc3ccc(S(=O)(=O)Nc4nccs4)cc3)nnc2-c2ccc(C(C)(C)C)cc2)cc1	.	.	.	.	0
COc1cccc(OCCn2c(C)c(/C=N/n3cnnc3)c3ccccc32)c1	9.7*	-3	-3	-16	-1
CC(=O)c1c(C)[nH]c(C(=O)OCC(=O)Nc2ccccc2Cl)c1C	-2	12	2	4	-4
Cc1cccc(OCc2nnc(SCC(=O)Nc3ccc(C)c(Cl)c3)o2)c1	27*	-7	24	-6	-1
CN1CCN(c2ccc(NC(=O)c3ccc(-c4ccc(Br)cc4)o3)cc2)CC1	11*	0	7	-2	4
COc1cccc(-c2sc3ccc(OC)cc3c2-c2ccc(OCCN(C)C)cc2)c1	10*	13	1	6	-2
CC(C)C[C@H]1COc2cc(N3CCOCC3)ccc2S(=O)(=O)N1	.	.	.	.	3
Cc1ccc(-c2nc(C3CCCN(S(=O)(=O)c4ccccc4)C3)no2)cc1 (stereo not given)	.	.	.	.	4
CCn1c2ccccc2c2nnc(SCC(=O)NC(CC(C)C)C(=O)OC)nc21 (stereo not given)	-2	-3	2	-8	7.8*
CC(C)Oc1ccc(CNC(=O)CC(c2ccccc2)c2cc(Cl)ccc2O)cc1 (stereo not given)	9.3*	10	5	1	-4
CCOc1ccc(NC(=S)Nc2ccc(OCc3ccccc3)cc2)cc1	2	2	0	1	-2
NC(=O)c1nsc(C(=O)N(c2cccc(F)c2)C(C(=O)NC2CCCC2)c2ccco2)c1N (stereo not given)	8.9*	-2	-1	-13	-3
Cc1ccc(SCc2ccc(C(=O)Nc3cc([N+](=O)[O-])ccc3C)cc2)cc1	23*	4	25	7	-3
COC(=O)c1cc2c(c3c4cc(F)ccc4n(S(=O)(=O)c4cccc(C)c4)c13)C(=O)N(c1ccc(OC)cc1)C2	.	.	.	.	-5
CN(C)CC(=O)N[C@@H]1C=C[C@@H](CC(=O)NCCN2CCCCC2)O[C@@H]1CO	.	.	1	.	7.8*
O=C(CSc1nnc(-c2ccccn2)n1-c1ccc(Cl)cc1)Nc1ccc(S(=O)(=O)Nc2nccs2)cc1	.	.	.	.	4
COc1ccc(CN(C)CC(O)COc2ccc(C(=O)c3ccccc3)cc2)c(OC)c1OC (stereo not given)	0	3	1	-4	-2
SMILES	MC4R barr agon	MC4R antagonist	MPTP inh	ATG4B inh	SMARCA2 act
Fc1cccc(/C=N/Nc2ccc(Cl)nn2)c1	12*	-2	1	1	2
O=C(Nc1ccc(Cl)cc1)N1CCC(c2nc(-c3ccccc3Cl)no2)CC1	9.0*	21	24	-5	-4
COc1ccc(-c2nc(-c3ccccc3)c(-c3cccs3)[nH]2)cc1OC	2	17	3	10	0
Cc1ccc(S(=O)(=O)CCC(=O)c2cccc([N+](=O)[O-])c2)cc1	-3	31*	0	-3	0
CCCN1CCCCC(NC(=O)c2ccc(F)c(F)c2)C1=O (stereo not given)	.	.	.	.	-1
COc1ccc(C(=O)CNc2ccccc2C#N)cc1	8.3*	12	2	-13	7
COc1ccc(-n2c(N)c(C(=O)NCc3ccco3)c3nc4ccccc4nc32)cc1OC	-2	14	0	-15	8.4*
O=C(c1ccccc1OCc1ccccc1)N(Cc1ccccn1)CC1CCCO1 (stereo not given)	.	.	.	.	-4
C=CCN1[C@@H](C)COc2cc(N3CCCC3)ccc2S1(=O)=O	.	.	.	.	0
CCc1ccc(Nc2nnc(SCC(=O)Nc3ccc(C(=O)O)cc3)s2)cc1	0	15	0	-6	2

High-throughput results from PubChem BioAssay.
